Assay results reported in ChEMBL document CHEMBL5247578, “Effective synthesis of benzimidazoles-imidazo[1,2-a]pyrazine conjugates: A comparative study of mono-and bis-benzimidazoles for antitumor activity” (Eur J Med Chem, 2019).
Active and inactive are the calls of the source. The calls are words filed in the database; no cut-off is given here.

What was measured:
Calf thymus DNA = assay: Binding affinity to calf thymus DNA assessed as intercalation by measuring decrease in DNA intensity by circular dichroism spectroscopy; format: nucleic-acid assay; details: Bos taurus
HEK293 = assay: Cytotoxicity against human HEK293 cells assessed as reduction in cell viability at 0.0001 M incubated for 48 hrs by MTT colorimetric assay relative to control; format: toxicity, cell-based; details: hek293, 48 h, 100 µM
DU-145 [1] = assay: Antiproliferative activity against human DU-145 cells assessed as cell growth at 0.00000001 M incubated for 48 hrs by SRB assay relative to control; format: functional; details: dose 10 nM, read-out: Activity
Summary of the method: (§1)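 NCI-60 five-dose screen over 10^-4–10^-8 M (10-fold dilutions). Cells grown in RPMI 1640 with 5% FBS and 2 mM L-glutamine, seeded at 5,000–40,000 cells/well and preincubated 24 h. Drug from DMSO stock, 48 h at 37 °C, 5% CO2. Adherent cells TCA-fixed and stained with 0.4% SRB; A515 read. Percent growth = (Ti−Tz)/(C−Tz)×100, or (Ti−Tz)/Tz×100 when Ti<Tz.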

UO-31 [2] = assay: Antiproliferative activity against human UO-31 cells assessed as cell growth at 0.00000001 M incubated for 48 hrs by SRB assay relative to control; format: functional; details: dose 10 nM, read-out: Activity
A498 = assay: Antiproliferative activity against human A498 cells assessed as cell growth at 0.00000001 M incubated for 48 hrs by SRB assay relative to control; format: functional; details: dose 10 nM, read-out: Activity; summary of the method: as §1
OVCAR-8 [3] = assay: Antiproliferative activity against human OVCAR-8 cells assessed as cell growth at 0.00000001 M incubated for 48 hrs by SRB assay relative to control; format: functional; details: dose 10 nM, read-out: Activity
MOLT-4 = assay: Antiproliferative activity against human MOLT-4 cells assessed as cell growth at 0.00000001 M incubated for 48 hrs by SRB assay relative to control; format: functional; details: dose 10 nM, read-out: Activity
NCI-H522 [4] = assay: Antiproliferative activity against human NCI-H522 cells assessed as cell growth at 0.00000001 M incubated for 48 hrs by SRB assay relative to control; format: functional; details: dose 10 nM, read-out: Activity
SNB-19 [5] = assay: Antiproliferative activity against human SNB-19 cells assessed as cell growth at 0.00000001 M incubated for 48 hrs by SRB assay relative to control; format: functional; details: dose 10 nM, read-out: Activity
NCI-H522 [6] = assay: Antiproliferative activity against human NCI-H522 cells assessed as cell growth inhibition by measuring lethal concentration incubated for 48 hrs by sulforhodamine B assay; format: functional; details: read-out: LC50 (the source's name)
HL-60 = assay: Antiproliferative activity against human HL-60 cells assessed as cell growth inhibition by measuring lethal concentration incubated for 48 hrs by sulforhodamine B assay; format: functional; details: read-out: LC50 (the source's name)
OVCAR-3 = assay: Growth inhibition against human OVCAR-3 cells assessed as total growth inhibitory concentration incubated for 48 hrs by sulforhodamine B assay; format: functional
NCI-H460 = assay: Growth inhibition against human NCI-H460 cells assessed as total growth inhibitory concentration incubated for 48 hrs by sulforhodamine B assay; format: functional
SNB-19 [7] = assay: Growth inhibition against human SNB-19 cells incubated for 48 hrs by sulforhodamine B assay; format: functional
SF-268 [8] = assay: Growth inhibition against human SF-268 cells incubated for 48 hrs by sulforhodamine B assay; format: functional
HOP-92 = assay: Antiproliferative activity against human HOP-92 cells assessed as cell growth at 0.0000001 M incubated for 48 hrs by SRB assay relative to control; format: functional; details: dose 100 nM, read-out: Activity
Summary of the method: (§2)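 NCI-60 five-dose screen (10^-4 to 10^-8 M). Cells grown in RPMI 1640 with 5% FBS and 2 mM L-glutamine, plated at 5,000-40,000 cells/well and preincubated 24 h. Drug given from DMSO stock, then 48 h at 37 °C, 5% CO2. For adherent lines, cells fixed with cold TCA, SRB-stained and read at 515 nm. Percent growth taken against time-zero and untreated control.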

NCI-H322M [9] = assay: Antiproliferative activity against human NCI-H322M cells assessed as cell growth at 0.0000001 M incubated for 48 hrs by SRB assay relative to control; format: functional; details: dose 100 nM, read-out: Activity
COLO 205 [10] = assay: Antiproliferative activity against human COLO 205 cells assessed as cell growth at 0.0000001 M incubated for 48 hrs by SRB assay relative to control; format: functional; details: dose 100 nM, read-out: Activity; summary of the method: as §1
UO-31 [11] = assay: Antiproliferative activity against human UO-31 cells assessed as cell growth at 0.0000001 M incubated for 48 hrs by SRB assay relative to control; format: functional; details: dose 100 nM, read-out: Activity
NCI-H226 = assay: Antiproliferative activity against human NCI-H226 cells assessed as cell growth at 0.000001 M incubated for 48 hrs by SRB assay relative to control; format: functional; details: read-out: Activity
COLO 205 [12] = assay: Antiproliferative activity against human COLO 205 cells assessed as cell growth at 0.000001 M incubated for 48 hrs by SRB assay relative to control; format: functional; details: read-out: Activity; summary of the method: as §1
SF-268 [13] = assay: Antiproliferative activity against human SF-268 cells assessed as cell growth at 0.000001 M incubated for 48 hrs by SRB assay relative to control; format: functional; details: read-out: Activity
SNB-75 [14] = assay: Antiproliferative activity against human SNB-75 cells assessed as cell growth at 0.000001 M incubated for 48 hrs by SRB assay relative to control; format: functional; details: read-out: Activity
UACC-62 = assay: Antiproliferative activity against human UACC-62 cells assessed as cell growth at 0.000001 M incubated for 48 hrs by SRB assay relative to control; format: functional; details: read-out: Activity
IGROV-1 = assay: Antiproliferative activity against human IGROV-1 cells assessed as cell growth at 0.000001 M incubated for 48 hrs by SRB assay relative to control; format: functional; details: read-out: Activity
OVCAR-8 [15] = assay: Antiproliferative activity against human OVCAR-8 cells assessed as cell growth at 0.000001 M incubated for 48 hrs by SRB assay relative to control; format: functional; details: read-out: Activity
SK-OV-3 = assay: Antiproliferative activity against human SK-OV-3 cells assessed as cell growth at 0.000001 M incubated for 48 hrs by SRB assay relative to control; format: functional; details: read-out: Activity
NCI-H322M [16] = assay: Antiproliferative activity against human NCI-H322M cells assessed as cell growth at 0.00001 M incubated for 48 hrs by SRB assay relative to control; format: functional; details: read-out: Activity
SF-295 = assay: Antiproliferative activity against human SF-295 cells assessed as cell growth at 0.00001 M incubated for 48 hrs by SRB assay relative to control; format: functional; details: read-out: Activity
SK-MEL-28 = assay: Antiproliferative activity against human SK-MEL-28 cells assessed as cell growth at 0.00001 M incubated for 48 hrs by SRB assay relative to control; format: functional; details: read-out: Activity
DU-145 [17] = assay: Antiproliferative activity against human DU-145 cells assessed as cell growth at 0.00001 M incubated for 48 hrs by SRB assay relative to control; format: functional; details: read-out: Activity; summary of the method: as §2
SR = assay: Antiproliferative activity against human SR cells assessed as cell growth at 0.0001 M incubated for 48 hrs by SRB assay relative to control; format: functional; details: read-out: Activity
SNB-75 [18] = assay: Antiproliferative activity against human SNB-75 cells assessed as cell growth at 0.0001 M incubated for 48 hrs by SRB assay relative to control; format: functional; details: read-out: Activity
MDA-MB-231 = assay: Antiproliferative activity against human MDA-MB-231 cells assessed as cell growth at 0.0001 M incubated for 48 hrs by SRB assay relative to control; format: functional; details: read-out: Activity

Compound | Activity (Calf thymus DNA) | Activity (HEK293) [%] | growth at 0.01 µM (DU-145 [1]) [%] | growth at 0.01 µM (UO-31 [2]) [%] | growth at 0.01 µM (A498) [%] | growth at 0.01 µM (OVCAR-8 [3]) [%] | growth at 0.01 µM (MOLT-4) [%] | growth at 0.01 µM (NCI-H522 [4]) [%] | growth at 0.01 µM (SNB-19 [5]) [%] | CC50 (NCI-H522 [6]) [µM] | CC50 (HL-60) [µM] | TGI (OVCAR-3) [µM] | TGI (NCI-H460) [µM] | GI50 (SNB-19 [7]) [µM] | GI50 (SF-268 [8]) [µM] | growth at 0.1 µM (HOP-92) [%] | growth at 0.1 µM (NCI-H322M [9]) [%] | growth at 0.1 µM (COLO 205 [10]) [%] | growth at 0.1 µM (UO-31 [11]) [%] | growth at 1 µM (NCI-H226) [%] | further results
COc1ccc(-c2cn3ccnc3c(-c3ccc4ncn(C5CCCCC5)c4c3)n2)cc1 | Active | 19.05 | 103 | 91 | 100 | 105 | 100 | 88 | 107 | > 100 | > 100 | > 100 | > 100 | 0.836 | 2.38 | 94 | 90 | 102 | 88 | 73 | growth at 1 µM (COLO 205 [12]): 76%; growth at 1 µM (SF-268 [13]): 65%; growth at 1 µM (SNB-75 [14]): 45%; growth at 1 µM (UACC-62): 27%; growth at 1 µM (IGROV-1): 49%; growth at 1 µM (OVCAR-8 [15]): 92%; growth at 1 µM (SK-OV-3): 34%; growth at 10 µM (NCI-H322M [16]): 53%; growth at 10 µM (SF-295): -29%; growth at 10 µM (SK-MEL-28): 33%; growth at 10 µM (DU-145 [17]): 14%; growth at 100 µM (SR): 16%; growth at 100 µM (SNB-75 [18]): 11%; growth at 100 µM (MDA-MB-231): 19%
c1ccc(Cn2cnc3ccc(-c4nc(-c5ccc6c(c5)ncn6C5CCCCC5)cn5ccnc45)cc32)cc1 | Active | 18.05 | 99 | 91 | 95 | 106 | 112 | 93 | 99 | > 100 | > 100 | 5.79 | 5.66 | 4.54 | 2.48 | 98 | 91 | 99 | 86 | 95 | growth at 1 µM (COLO 205 [12]): 92%; growth at 1 µM (SF-268 [13]): 82%; growth at 1 µM (SNB-75 [14]): 60%; growth at 1 µM (UACC-62): 87%; growth at 1 µM (IGROV-1): 73%; growth at 1 µM (OVCAR-8 [15]): 102%; growth at 1 µM (SK-OV-3): 100%; growth at 10 µM (NCI-H322M [16]): 8%; growth at 10 µM (SF-295): -82%; growth at 10 µM (SK-MEL-28): -9%; growth at 10 µM (DU-145 [17]): 4%; growth at 100 µM (SR): 6%; growth at 100 µM (SNB-75 [18]): -47%; growth at 100 µM (MDA-MB-231): -31%
